Experimental data reported in ChEMBL document CHEMBL2321753, “Synthesis and biological evaluation of radioiodinated quinacrine-based derivatives for SPECT imaging of Aβ plaques” (Eur J Med Chem, 2013).

How the values were obtained:
Heart [1] = assay: Biodistribution in ddY mouse heart at 0.1 to 0.4 uCi, iv after 10 mins by gamma counting; format: ADME, organism-based; conditions: in vivo
Outline: (§1)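 [125I]ligand (0.1–0.4 µCi) in 100 µL PBS (pH 7.4) containing 30 µL DMSO, injected into the tail vein of ddY mice (5 weeks, 22–25 g). Mice sacrificed at 2, 10, 30 and 60 min. Organs removed, weighed and gamma-counted. Values are % injected dose per gram, except stomach as % dose per organ. Mean (SD) of 3–6 mice per time point.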

Blood [2] = assay: Biodistribution in ddY mouse blood at 0.1 to 0.4 uCi, iv after 2 mins by gamma counting; format: ADME, organism-based; conditions: in vivo; outline: as §1
Stomach [3] = assay: Biodistribution in ddY mouse stomach assessed per organ at 0.1 to 0.4 uCi, iv after 10 mins by gamma counting; format: ADME, organism-based; conditions: in vivo; outline: as §1
Pancreas [4] = assay: Biodistribution in ddY mouse pancreas at 0.1 to 0.4 uCi, iv after 2 mins by gamma counting; format: ADME, organism-based; conditions: in vivo; outline: as §1
Intestine [5] = assay: Biodistribution in ddY mouse intestine at 0.1 to 0.4 uCi, iv after 10 mins by gamma counting; format: ADME, organism-based; conditions: in vivo; outline: as §1
Liver [6] = assay: Biodistribution in ddY mouse liver at 0.1 to 0.4 uCi, iv after 30 mins by gamma counting; format: ADME, organism-based; conditions: in vivo, 0.5 h; outline: as §1
Lung [7] = assay: Biodistribution in ddY mouse lung at 0.1 to 0.4 uCi, iv after 60 mins by gamma counting; format: ADME, organism-based; conditions: in vivo, 1 h; outline: as §1
Spleen [8] = assay: Biodistribution in ddY mouse spleen at 0.1 to 0.4 uCi, iv after 2 mins by gamma counting; format: ADME, organism-based; conditions: in vivo; outline: as §1
Pancreas [9] = assay: Biodistribution in ddY mouse pancreas at 0.1 to 0.4 uCi, iv after 30 mins by gamma counting; format: ADME, organism-based; conditions: in vivo, 0.5 h; outline: as §1
Spleen [10] = assay: Biodistribution in ddY mouse spleen at 0.1 to 0.4 uCi, iv after 60 mins by gamma counting; format: ADME, organism-based; conditions: in vivo, 1 h; outline: as §1
Stomach [11] = assay: Biodistribution in ddY mouse stomach assessed per organ at 0.1 to 0.4 uCi, iv after 2 mins by gamma counting; format: ADME, organism-based; conditions: in vivo; outline: as §1
Heart [12] = assay: Biodistribution in ddY mouse heart at 0.1 to 0.4 uCi, iv after 30 mins by gamma counting; format: ADME, organism-based; conditions: in vivo, 0.5 h; outline: as §1
Spleen [13] = assay: Biodistribution in ddY mouse spleen at 0.1 to 0.4 uCi, iv after 30 mins by gamma counting; format: ADME, organism-based; conditions: in vivo, 0.5 h; outline: as §1
Stomach [14] = assay: Biodistribution in ddY mouse stomach assessed per organ at 0.1 to 0.4 uCi, iv after 30 mins by gamma counting; format: ADME, organism-based; conditions: in vivo, 0.5 h; outline: as §1
Lung [15] = assay: Biodistribution in ddY mouse lung at 0.1 to 0.4 uCi, iv after 2 mins by gamma counting; format: ADME, organism-based; conditions: in vivo; outline: as §1
[16] = biological target: Amyloid-beta precursor protein (Homo sapiens, UniProt P05067); assay: Binding affinity to amyloid beta aggregate (unknown origin) by centrifugation method
Sequence of Amyloid-beta precursor protein (P05067 whole entry): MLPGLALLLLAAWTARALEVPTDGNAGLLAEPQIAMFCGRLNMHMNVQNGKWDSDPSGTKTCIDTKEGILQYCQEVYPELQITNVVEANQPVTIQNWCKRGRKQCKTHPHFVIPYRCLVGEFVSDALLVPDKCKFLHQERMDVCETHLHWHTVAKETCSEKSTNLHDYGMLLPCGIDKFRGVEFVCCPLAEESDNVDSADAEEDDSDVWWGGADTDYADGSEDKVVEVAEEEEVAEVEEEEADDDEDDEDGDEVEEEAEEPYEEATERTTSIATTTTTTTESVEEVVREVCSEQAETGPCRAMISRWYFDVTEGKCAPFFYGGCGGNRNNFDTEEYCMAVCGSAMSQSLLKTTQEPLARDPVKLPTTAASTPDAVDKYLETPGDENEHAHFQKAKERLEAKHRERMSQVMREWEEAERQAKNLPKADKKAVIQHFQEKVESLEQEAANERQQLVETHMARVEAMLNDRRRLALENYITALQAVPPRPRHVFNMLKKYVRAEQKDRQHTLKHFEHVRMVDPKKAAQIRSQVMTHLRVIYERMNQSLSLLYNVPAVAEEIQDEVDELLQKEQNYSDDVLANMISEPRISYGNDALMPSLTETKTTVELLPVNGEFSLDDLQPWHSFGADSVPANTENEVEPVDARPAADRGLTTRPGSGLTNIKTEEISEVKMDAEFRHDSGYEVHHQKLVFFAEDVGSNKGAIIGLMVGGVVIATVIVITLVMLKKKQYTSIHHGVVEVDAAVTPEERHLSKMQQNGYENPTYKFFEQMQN
Outline: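 Aβ(1-42) aggregated at 0.25 mg/mL in pH 7.4 buffer (10 mM sodium phosphate, 1 mM EDTA), 37 °C for 42 h with shaking. [125I]ligand at 4–500 nM final (set with unlabelled compound) in 10% EtOH incubated with aggregates 2 h at room temperature. Centrifuged 16,000 rpm, 10 min; supernatant gamma-counted for bound/free ratio. Nonspecific binding with 10 µM unlabelled ligand. Kd and Bmax from Scatchard analysis.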

Spleen [17] = assay: Biodistribution in ddY mouse spleen at 0.1 to 0.4 uCi, iv after 10 mins by gamma counting; format: ADME, organism-based; conditions: in vivo; outline: as §1
Heart [18] = assay: Biodistribution in ddY mouse heart at 0.1 to 0.4 uCi, iv after 2 mins by gamma counting; format: ADME, organism-based; conditions: in vivo; outline: as §1
Stomach [19] = assay: Biodistribution in ddY mouse stomach assessed per organ at 0.1 to 0.4 uCi, iv after 60 mins by gamma counting; format: ADME, organism-based; conditions: in vivo, 1 h; outline: as §1
Kidney [20] = assay: Biodistribution in ddY mouse kidney at 0.1 to 0.4 uCi, iv after 2 mins by gamma counting; format: ADME, organism-based; conditions: in vivo; outline: as §1
[21] = n-octanol-sodium phosphate buffer partition co-efficient, log D of the compound at pH 7.4 by shake flask method; format: physicochemical
Outline: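 Shake-flask partition between n-octanol and sodium phosphate buffer, pH 7.4, shaken 10 min at room temperature, then centrifuged. Weighed 0.5 mL samples of each layer counted. log D from the ratio of cpm per gram of octanol to cpm per gram of buffer; n = 3.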

Lung [22] = assay: Biodistribution in ddY mouse lung at 0.1 to 0.4 uCi, iv after 10 mins by gamma counting; format: ADME, organism-based; conditions: in vivo; outline: as §1
Heart [23] = assay: Biodistribution in ddY mouse heart at 0.1 to 0.4 uCi, iv after 60 mins by gamma counting; format: ADME, organism-based; conditions: in vivo, 1 h; outline: as §1
Liver [24] = assay: Biodistribution in ddY mouse liver at 0.1 to 0.4 uCi, iv after 10 mins by gamma counting; format: ADME, organism-based; conditions: in vivo; outline: as §1
Liver [25] = assay: Biodistribution in ddY mouse liver at 0.1 to 0.4 uCi, iv after 60 mins by gamma counting; format: ADME, organism-based; conditions: in vivo, 1 h; outline: as §1
Kidney [26] = assay: Biodistribution in ddY mouse kidney at 0.1 to 0.4 uCi, iv after 30 mins by gamma counting; format: ADME, organism-based; conditions: in vivo, 0.5 h; outline: as §1
Brain [27] = assay: Biodistribution in ddY mouse brain at 0.1 to 0.4 uCi, iv after 10 mins by gamma counting; format: ADME, organism-based; conditions: in vivo; outline: as §1
Blood [28] = assay: Biodistribution in ddY mouse blood at 0.1 to 0.4 uCi, iv after 60 mins by gamma counting; format: ADME, organism-based; conditions: in vivo, 1 h; outline: as §1
Kidney [29] = assay: Biodistribution in ddY mouse kidney at 0.1 to 0.4 uCi, iv after 60 mins by gamma counting; format: ADME, organism-based; conditions: in vivo, 1 h; outline: as §1
Brain [30] = assay: Biodistribution in ddY mouse brain at 0.1 to 0.4 uCi, iv after 2 mins by gamma counting; format: ADME, organism-based; conditions: in vivo; outline: as §1
Intestine [31] = assay: Biodistribution in ddY mouse intestine at 0.1 to 0.4 uCi, iv after 2 mins by gamma counting; format: ADME, organism-based; conditions: in vivo; outline: as §1
Blood [32] = assay: Biodistribution in ddY mouse blood at 0.1 to 0.4 uCi, iv after 10 mins by gamma counting; format: ADME, organism-based; conditions: in vivo; outline: as §1
Brain [33] = assay: Biodistribution in ddY mouse brain at 0.1 to 0.4 uCi, iv after 60 mins by gamma counting; format: ADME, organism-based; conditions: in vivo, 1 h; outline: as §1
Liver [34] = assay: Biodistribution in ddY mouse liver at 0.1 to 0.4 uCi, iv after 2 mins by gamma counting; format: ADME, organism-based; conditions: in vivo; outline: as §1
Kidney [35] = assay: Biodistribution in ddY mouse kidney at 0.1 to 0.4 uCi, iv after 10 mins by gamma counting; format: ADME, organism-based; conditions: in vivo; outline: as §1
Brain [36] = assay: Biodistribution in ddY mouse brain at 0.1 to 0.4 uCi, iv after 30 mins by gamma counting; format: ADME, organism-based; conditions: in vivo, 0.5 h; outline: as §1
Lung [37] = assay: Biodistribution in ddY mouse lung at 0.1 to 0.4 uCi, iv after 30 mins by gamma counting; format: ADME, organism-based; conditions: in vivo, 0.5 h; outline: as §1
Intestine [38] = assay: Biodistribution in ddY mouse intestine at 0.1 to 0.4 uCi, iv after 60 mins by gamma counting; format: ADME, organism-based; conditions: in vivo, 1 h; outline: as §1
Intestine [39] = assay: Biodistribution in ddY mouse intestine at 0.1 to 0.4 uCi, iv after 30 mins by gamma counting; format: ADME, organism-based; conditions: in vivo, 0.5 h; outline: as §1
Blood [40] = assay: Biodistribution in ddY mouse blood at 0.1 to 0.4 uCi, iv after 30 mins by gamma counting; format: ADME, organism-based; conditions: in vivo, 0.5 h; outline: as §1
Pancreas [41] = assay: Biodistribution in ddY mouse pancreas at 0.1 to 0.4 uCi, iv after 60 mins by gamma counting; format: ADME, organism-based; conditions: in vivo, 1 h; outline: as §1
Pancreas [42] = assay: Biodistribution in ddY mouse pancreas at 0.1 to 0.4 uCi, iv after 10 mins by gamma counting; format: ADME, organism-based; conditions: in vivo; outline: as §1
Brain [43] = assay: Ratio of drug level in brain after 2 mins to brain after 60 mins in ddY mouse brain at 0.1 to 0.4 uCi, iv; format: ADME, organism-based; conditions: in vivo
Outline: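 ddY mice (5 weeks, 22–25 g) given [125I]ligand (0.1–0.4 µCi) iv in PBS/DMSO. Brain radioactivity (% dose/g) measured by gamma counting at 2 and 60 min, and the 2 min/60 min ratio taken as a washout index.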

CCN(CC)CCCC(C)Nc1c2ccc([125I])cc2nc2ccc(OC)cc12 (stereo not drawn)
Drug uptake (Heart [1]): 13.09 % ID/g
Drug uptake (Blood [2]): 4.21 % ID/g
Drug uptake (Stomach [3]): 1.33 %ID
Drug uptake (Pancreas [4]): 4.76 % ID/g
Drug uptake (Intestine [5]): 2.55 % ID/g
Drug uptake (Liver [6]): 11.02 % ID/g
Drug uptake (Lung [7]): 25.58 % ID/g
Drug uptake (Spleen [8]): 6.14 % ID/g
Drug uptake (Pancreas [9]): 7.67 % ID/g
Drug uptake (Spleen [10]): 11.17 % ID/g
Drug uptake (Stomach [11]): 1.18 %ID
Drug uptake (Heart [12]): 7 % ID/g
Drug uptake (Spleen [13]): 10.88 % ID/g
Drug uptake (Stomach [14]): 1.48 %ID
Drug uptake (Lung [15]): 73.08 % ID/g
Kd [16]: 48.4 nM
Drug uptake (Spleen [17]): 9.38 % ID/g
Drug uptake (Heart [18]): 15.53 % ID/g
Drug uptake (Stomach [19]): 1.24 %ID
Drug uptake (Kidney [20]): 10.23 % ID/g
logD [21]: 1.11
Drug uptake (Lung [22]): 59.55 % ID/g
Drug uptake (Heart [23]): 3.96 % ID/g
Drug uptake (Liver [24]): 9.7 % ID/g
Drug uptake (Liver [25]): 11.61 % ID/g
Drug uptake (Kidney [26]): 13.93 % ID/g
Drug uptake (Brain [27]): 0.33 % ID/g
Drug uptake (Blood [28]): 0.52 % ID/g
Drug uptake (Kidney [29]): 12.19 % ID/g
Drug uptake (Brain [30]): 0.32 % ID/g
Drug uptake (Intestine [31]): 1.89 % ID/g
Drug uptake (Blood [32]): 1.85 % ID/g
Drug uptake (Brain [33]): 0.28 % ID/g
Drug uptake (Liver [34]): 8.15 % ID/g
Drug uptake (Kidney [35]): 13.58 % ID/g
Drug uptake (Brain [36]): 0.24 % ID/g
Drug uptake (Lung [37]): 35.64 % ID/g
Drug uptake (Intestine [38]): 5.59 % ID/g
Drug uptake (Intestine [39]): 4.4 % ID/g
Drug uptake (Blood [40]): 0.73 % ID/g
Drug uptake (Pancreas [41]): 6.32 % ID/g
Drug uptake (Pancreas [42]): 5.85 % ID/g

COc1ccc2nc3cc([125I])ccc3c(OC)c2c1
Drug uptake (Heart [1]): 1.82 % ID/g
Drug uptake (Blood [2]): 2.14 % ID/g
Drug uptake (Stomach [3]): 3.51 %ID
Drug uptake (Pancreas [4]): 5.41 % ID/g
Drug uptake (Intestine [5]): 6.41 % ID/g
Ratio (Brain [43]): 11.9
Drug uptake (Liver [6]): 13.65 % ID/g
Drug uptake (Lung [7]): 2.04 % ID/g
Drug uptake (Spleen [8]): 3.75 % ID/g
Drug uptake (Pancreas [9]): 1.33 % ID/g
Drug uptake (Spleen [10]): 1.24 % ID/g
Drug uptake (Stomach [11]): 1.86 %ID
Drug uptake (Heart [12]): 1.59 % ID/g
Drug uptake (Spleen [13]): 1.87 % ID/g
Drug uptake (Stomach [14]): 5.97 %ID
Drug uptake (Lung [15]): 5.95 % ID/g
Drug uptake (Spleen [17]): 2.12 % ID/g
Drug uptake (Heart [18]): 5.83 % ID/g
Drug uptake (Stomach [19]): 4.36 %ID
Drug uptake (Kidney [20]): 8.07 % ID/g
Drug uptake (Lung [22]): 3.37 % ID/g
Drug uptake (Heart [23]): 1.1 % ID/g
Drug uptake (Liver [24]): 20.85 % ID/g
Drug uptake (Liver [25]): 5.8 % ID/g
Drug uptake (Kidney [26]): 4.41 % ID/g
Drug uptake (Brain [27]): 2.14 % ID/g
Drug uptake (Blood [28]): 1.77 % ID/g
Drug uptake (Kidney [29]): 2.77 % ID/g
Drug uptake (Brain [30]): 4.41 % ID/g
Drug uptake (Intestine [31]): 2.59 % ID/g
Drug uptake (Blood [32]): 2.19 % ID/g
Drug uptake (Brain [33]): 0.37 % ID/g
Drug uptake (Liver [34]): 18.77 % ID/g
Drug uptake (Kidney [35]): 4.69 % ID/g
Drug uptake (Brain [36]): 0.82 % ID/g
Drug uptake (Lung [37]): 3.28 % ID/g
Drug uptake (Intestine [38]): 20.17 % ID/g
Drug uptake (Intestine [39]): 16.78 % ID/g
Drug uptake (Blood [40]): 2.59 % ID/g
Drug uptake (Pancreas [41]): 1.1 % ID/g
Drug uptake (Pancreas [42]): 2.03 % ID/g
